Experimental data as given in ChEMBL document CHEMBL1141824, “The antiproliferative effect of acridone alkaloids on several cancer cell lines” (J Nat Prod, 1999).

Experiments:
Format in all cases: functional, cell-based
A549 = test: Antiproliferative activity against human A549 cells after 3 days by alamar blue assay; details: A549, 72 h
Outline: (§1)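 Cells kept in DMEM with 10% heat-inactivated FBS. 2×10^3 cells per well were grown 24 h, then an equal volume of medium with serial sample dilutions was added (DMSO ≤0.4%). After 3 days, alamar Blue was added for 6 h. Proliferation was taken as blank-corrected (A570−A595) as % of untreated growth control. Triplicates.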

B16 = test: Antiproliferative activity against mouse B16 cells after 3 days by alamar blue assay; details: B16, 72 h; outline: as §1
CCRF-HSB-2 = test: Antiproliferative activity against human CCRF-HSB-2 cells after 3 days by alamar blue assay; details: CCRF-HSB-2, 72 h
Outline: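 Suspension line maintained in RPMI1640 with 10% FBS. 10⁴ cells per well were preincubated 24 h, then mixed with an equal volume of serially diluted samples (DMSO up to 0.4%) and exposed for 3 days. Staining was alamar Blue for 24 h. Growth was expressed as % of untreated control from blank-subtracted A570−A595. Triplicate points.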

TGBC11TKB = test: Antiproliferative activity against human TGBC11TKB cells after 3 days by alamar blue assay; details: 72 h
Outline: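 TGBC11TKB, a lymph-node-metastasized gastric cancer line, was grown in DMEM with 5% FBS. 2×10^3 cells per well were plated, grown 24 h, then given medium with serial dilutions (final DMSO ≤0.4%) for 3 days. alamar Blue was then added for 6 h. Read-out was blank-corrected A570−A595 as % of untreated control, in triplicate.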

SMILES | IC50 (A549) | IC50 (B16) | IC50 (CCRF-HSB-2) | IC50 (TGBC11TKB)
CC(C)=CCc1c2c(c3c(c1O)c(=O)c1cccc(O)c1n3C)C=CC(C)(C)O2 | 9.37 µM | 8.04 µM | 5.41 µM | 2.13 µM
CC1(C)C=Cc2c(cc(O)c3c(=O)c4cccc(O)c4[nH]c23)O1 [ATOLAPHYLLIDINE] | 6.98 µM | 5.58 µM | 4.65 µM | 2.83 µM
COc1cc(O)c2c(=O)c3ccc(O)c(OC)c3n(C)c2c1 [CITPRESSINE II] | > 40 µM | > 40 µM | > 40 µM | > 40 µM
COc1ccc2c(=O)c3c(O)cc4c(c3n(C)c2c1OC)C=CC(C)(C)O4 [CITRACRIDONE II] | > 40 µM | > 40 µM | > 40 µM | > 40 µM
COc1cc(O)c2c(=O)c3cccc(O)c3n(C)c2c1OC [CITRUSININE-I] | > 40 µM | > 40 µM | > 40 µM | > 40 µM
Cn1c2ccccc2c(=O)c2c(O)cc3c(c21)C=CC(C)(C)O3 [NORACRONYCINE] | > 40 µM | > 40 µM | > 40 µM | > 40 µM

More lines, main results first:

IC50 (A549) | IC50 (B16) | IC50 (CCRF-HSB-2) | SMILES | IC50 (TGBC11TKB)
> 40 µM | > 40 µM | 23.6 µM | Cn1c2c(O)cccc2c(=O)c2c(O)cc3c(c21)C=CC(C)(C)O3 | 16.2 µM
> 40 µM | > 40 µM | > 40 µM | CC(C)=CCc1c2c(c3c(c1O)c(=O)c1ccccc1n3C)C=CC(C)(C)O2 | > 40 µM
6.37 µM | 5.05 µM | 3.1 µM | CC1(C)C=Cc2c(cc(O)c3c(=O)c4ccccc4[nH]c23)O1 | 2.07 µM
> 40 µM | > 40 µM | > 40 µM | COc1cc2c(c3[nH]c4ccccc4c(=O)c13)C=CC(C)(C)O2 | > 40 µM
6.26 µM | 4.63 µM | 2.5 µM | CC(C)=CCc1c2c(c3[nH]c4c(O)cccc4c(=O)c3c1O)C=CC(C)(C)O2 [ATALAPHYLLININE] | 1.43 µM
> 40 µM | > 40 µM | > 40 µM | COc1c(O)ccc2c(=O)c3c(O)cc4c(c3n(C)c12)C=CC(C)(C)O4 [CITRACRIDONE I] | > 40 µM
> 40 µM | > 40 µM | > 40 µM | CC(C)=CCc1c(O)cc(O)c2c(=O)c3ccccc3n(C)c12 [GLYCOCITRINE II] | > 40 µM
> 40 µM | > 40 µM | > 40 µM | COc1cc(O)c2c(=O)c3cccc(O)c3n(C)c2c1CC=C(C)C [GLYCOCITRINE I] | > 40 µM
24.4 µM | > 40 µM | 29.2 µM | COc1cc(O)c2c(=O)c3ccc(OC)c(O)c3n(C)c2c1 [GRANDISINE I] | 19.3 µM
